# Experimental data: PMC11529822 (Lab on a Chip, 2024)
# Key:
# [1] = system: MDA-MB-231, HepG2/C3A and HS-5 cells; experiment: Tissue chip dose response, summary across all three compartments; assay type: cell-based; details: Homo sapiens, read-out: IC50 values across all compartments
# Method in brief: (§1)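 Tumour compartment: MDA-MB-231 spheroids (10 × 10^3 cells, formed 4 days before seeding) in 3.5 mg mL−1 collagen. Liver (HepG2/C3A) and stroma (HS-5) compartments: 15 × 10^3 single cells in the same collagen. Medium 1:1 EMEM:DMEM under rocker-driven gravity flow. Test compound medium from day 1, replenished every 2 days, 5 days total. Four concentrations including control, 2–4 replicates; single-dose runs at 50 μM. PrestoBlue 15% v/v, 1 h, ex 560/em 590 nm; AUC computed.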
# [2] = Tissue chip liver compartment: viability of HepG2/C3A cells in collagen; assay type: cell-based, human; details: human
# Method in brief: as §1
# [3] = Tissue chip bone marrow stroma compartment: viability of HS-5 cells in collagen; assay type: cell-based, human; parameters: AUC HS-5: unit not given beside the values; details: human
# Method in brief: as §1
# HepG2/C3A liver cells = experiment: Tissue chip liver compartment: viability of HepG2/C3A cells in collagen; assay type: cell-based, human; details: for IC50: Homo sapiens, HepG2/C3A, read-out: IC50 HepG2/C3A; for AUC HepG2/C3A: area under the dose-response curve, tissue chip, liver compartment
# Method in brief: as §1
# [4] = system: MDA-MB-231 breast cancer cells; assay type: cell-based, human; details: for IC50: Homo sapiens, MDA-MB-231, read-out: IC50 MDA-MB-231; for AUC MDA-MB-231: area under the dose-response curve, tissue chip, tumor compartment
# Method in brief: as §1
# [5] = system: HS-5 bone marrow stromal cells; experiment: Tissue chip bone marrow stroma compartment: viability of HS-5 cells in collagen; assay type: cell-based, human; parameters: AUC HS-5: unit not given beside the values; details: for IC50: Homo sapiens, HS5, read-out: IC50 HS-5; for AUC HS-5: area under the dose-response curve, tissue chip, bone marrow stroma compartment
# Method in brief: as §1
Compound,IC50 [1] [nM],"viability at 5 days, 50 μM [2] [%]","viability at 5 days, 50 μM [3] [%]",IC50 (HepG2/C3A liver cells) [nM],AUC HepG2/C3A (HepG2/C3A liver cells),IC50 [4] [nM],AUC MDA-MB-231 [4],IC50 [5] [nM],AUC HS-5 [5]
"O=c1[nH]cc(F)c(=O)[nH]1 [5-FU, 5-fluorouracil]",1000 to 10000,20,24,,,,,,
"COc1cccc2c1C(=O)c1c(O)c3c(c(O)c1C2=O)C[C@@](O)(C(=O)CO)C[C@@H]3O[C@H]1C[C@H](N)[C@H](O)[C@H](C)O1 [Doxorubicin, doxorubicin]",,,,231,0.72,5.5,0.47,4.6,0.45
"CC(=O)Nc1cccc(-n2c(=O)n(C3CC3)c(=O)c3c(Nc4ccc(I)cc4F)n(C)c(=O)c(C)c32)c1 [Trametinib, trametinib]",,,,12.2,0.75,0.06,0.63,> 1000,0.98
